Published values of several laboratories.
Protocols differ between the studies behind these lines.
Target: Mitogen-activated protein kinase 10 (MAPK10, Homo sapiens, UniProt P53779)

| SMILES | effect on | mode | method | tested at | quantity | value |
| --- | --- | --- | --- | --- | --- | --- |
| CN1CC(Oc2cnc(C#N)cc2-c2ccn3nc(NC(=O)C4CC4)cc3c2)C1 | enzyme activity | inhibitor |  | 1 µM | inhibition | 2% |
| COc1cc(/C=C/C(=O)CC(=O)/C=C/c2ccc(O)c(OC)c2)ccc1O | enzyme activity | inhibitor |  | 1 µM | activity vs control | 109% |
| O=C1NC(=O)c2cc(Nc3ccc(F)cc3)c(Nc3ccc(F)cc3)cc21 | cell-free assay |  |  | 0.5 µM | remaining signal | 97.3% |
| CNC(=O)c1cc(Oc2ccc(NC(=O)Nc3ccc(Cl)c(C(F)(F)F)c3)cc2)ccn1 | enzyme activity | inhibitor |  | 10 µM | inhibition | 66% |
| COc1cc(-c2cc(-c3ccc(N4CCNCC4)cc3)cnc2C)cc(OC)c1OC | enzyme activity | inhibitor |  | 1 µM | inhibition | 3% |
| CC(C)(C)c1nc2c(s1)c1nc(N)ncc1c1ccc(NS(=O)(=O)c3c(F)cccc3F)c(F)c12 | enzyme activity | inhibitor | radiometric | 1 µM | remaining activity | 70% |
| CS(=O)(=O)N1CCCC(NC(=O)[C@H](CCC2CCCCC2)NC(=O)c2ccc(CNc3ncnc4c3nnn4-c3ccccc3)cc2)C1 (stereo partly drawn) | cell-free assay |  | competition with immobilised ligand | 0.1 µM | remaining binding | 100% |
| FC(F)(F)Oc1cccc(-c2cnc3ccc(-c4ccncc4)nn23)c1 | enzyme activity | inhibitor | radiometric | 1 µM | activity vs control | 85% |
| COc1cc(Cl)c(C(=O)N[C@@H](CN[C@H]2CC[C@@H](N)CC2)Cc2ccc(C#N)cc2)cc1-c1ccc(CN[C@H](C)c2ccc(C)cc2)o1 | enzyme activity | inhibitor |  | 1 µM | remaining activity | 93% |
| N#CCCc1ccc2c(c1)-c1[nH]c3ccc([N+](=O)[O-])cc3c1CC(=O)N2 | cell-free assay |  |  | 0.5 µM | remaining signal | 93.3% |
| C[C@H](c1ccnc(Nc2nc3ccc(-c4cc(N(C)C)ncn4)cc3[nH]2)c1)N1CCN(C(=O)CC(F)(F)F)CC1 | cell-free assay |  | competition with immobilised ligand | 0.1 µM | remaining binding | 81% |
| Nc1ncnc2c1ncn2[C@@H]1O[C@H](COP(=O)(O)OP(=O)(O)OP(=O)(O)O)[C@@H](O)[C@H]1O | thermal stability |  | DSF | 2 µM | ΔTm | ~4.6 °C |
| CCS(=O)(=O)c1cc2cc(C[C@@](O)(CC(C)(C)c3ccc(F)cc3C(N)=O)C(F)(F)F)[nH]c2cn1 | cell-free assay |  | competition with immobilised ligand | 1 µM | remaining binding | 100% |
| COc1cc2ncnc(Nc3ccc(Oc4ccccc4)c(C)c3C)c2cc1OC | enzyme activity | inhibitor |  | 1 µM | inhibition | -1% |
| CCCS(=O)(=O)Nc1ccc(F)c(C(=O)c2c[nH]c3ncc(-c4ccc(Cl)cc4)cc23)c1F | enzyme activity | inhibitor |  | 1 µM | inhibition | < 10% |
| Cc1cc(NC(=O)c2cccc3cc(-c4cccc5[nH]nc(N)c45)ccc23)ccc1F | enzyme activity | inhibitor |  | 0.1 µM | activity vs control | 102% |
| O=C(Nc1cccnn1)N1CCC(=Cc2cccc(Oc3ccc(C(F)(F)F)cn3)c2)CC1 | cell-free assay |  | competition with immobilised ligand | 1 µM | remaining binding | 100% |
| FC(F)c1nc2ccccc2n1-c1nc(N2CCOCC2)nc(N2CCOCC2)n1 | enzyme activity | inhibitor |  | 10 µM | remaining activity | 88% |
| C[C@@]1(Cc2ccc(C#N)cc2)C(=O)N(c2cc(Cl)cc(Cl)c2)c2ncc(C(=O)NC3(c4nc(C5CCC5)no4)CC3)n21 | cell-free assay |  | competition with immobilised ligand | 1 µM | remaining binding | 100% |
| Cc1ccc(C(=O)Nc2ccc(CN3CCN(C)CC3)c(C(F)(F)F)c2)cc1C#Cc1cnc2cccnn12 | enzyme activity | inhibitor |  | 23.5 nM | remaining activity | 85% |
| CC(=O)N1CCC(c2ccc(C(=O)NC3=NCCN3)cc2C(F)(F)F)CC1 | cell-free assay |  | competition with immobilised ligand | 1 µM | remaining binding | 100% |
| Cc1ccc(C(=O)NCc2ccsc2)cc1C#Cc1cn(C(C)C)c2ncnc(N)c12 | enzyme activity | inhibitor |  | 1 µM | activity vs control | 84% |
| COc1cc(Nc2cnc(C#N)c(O[C@H](C)CN(C)C)n2)ncc1-c1cnn(C)c1 | enzyme activity | inhibitor | radiometric | 10 µM | remaining activity | 97% |
| CN(C)CC#Cc1ccc(OCCCc2sc(N3CCc4cccc(C(=O)Nc5nc6ccccc6s5)c4C3)nc2C(=O)O)c(F)c1 | cell-free assay |  | competition with immobilised ligand | 1 µM | remaining binding | 71% |
